One block for each compound: values may come before it.
Legend:
Type in all cases: cell-based
human CFTR [1] = target: T1, human CFTR (Homo sapiens, UniProt P13569); test: Single-shot microfluidics YFP fluorescence iodide influx assay, CFTR
human CFTR [2] = target: T1, human CFTR; test: Conventional plate reader YFP fluorescence iodide influx assay, CFTR
human TMEM16A = target: T2, human TMEM16A (Homo sapiens, UniProt Q5XXA6, DEL476-501); test: Single-shot microfluidics YFP fluorescence iodide influx assay, TMEM16A; details: TMEM16A-expressing FRT cells; fitted dose-response, Fig. 4B
T2 sequence (Q5XXA6 with tags, fused parts or gaps isoform Q5XXA6-5 DEL539-564): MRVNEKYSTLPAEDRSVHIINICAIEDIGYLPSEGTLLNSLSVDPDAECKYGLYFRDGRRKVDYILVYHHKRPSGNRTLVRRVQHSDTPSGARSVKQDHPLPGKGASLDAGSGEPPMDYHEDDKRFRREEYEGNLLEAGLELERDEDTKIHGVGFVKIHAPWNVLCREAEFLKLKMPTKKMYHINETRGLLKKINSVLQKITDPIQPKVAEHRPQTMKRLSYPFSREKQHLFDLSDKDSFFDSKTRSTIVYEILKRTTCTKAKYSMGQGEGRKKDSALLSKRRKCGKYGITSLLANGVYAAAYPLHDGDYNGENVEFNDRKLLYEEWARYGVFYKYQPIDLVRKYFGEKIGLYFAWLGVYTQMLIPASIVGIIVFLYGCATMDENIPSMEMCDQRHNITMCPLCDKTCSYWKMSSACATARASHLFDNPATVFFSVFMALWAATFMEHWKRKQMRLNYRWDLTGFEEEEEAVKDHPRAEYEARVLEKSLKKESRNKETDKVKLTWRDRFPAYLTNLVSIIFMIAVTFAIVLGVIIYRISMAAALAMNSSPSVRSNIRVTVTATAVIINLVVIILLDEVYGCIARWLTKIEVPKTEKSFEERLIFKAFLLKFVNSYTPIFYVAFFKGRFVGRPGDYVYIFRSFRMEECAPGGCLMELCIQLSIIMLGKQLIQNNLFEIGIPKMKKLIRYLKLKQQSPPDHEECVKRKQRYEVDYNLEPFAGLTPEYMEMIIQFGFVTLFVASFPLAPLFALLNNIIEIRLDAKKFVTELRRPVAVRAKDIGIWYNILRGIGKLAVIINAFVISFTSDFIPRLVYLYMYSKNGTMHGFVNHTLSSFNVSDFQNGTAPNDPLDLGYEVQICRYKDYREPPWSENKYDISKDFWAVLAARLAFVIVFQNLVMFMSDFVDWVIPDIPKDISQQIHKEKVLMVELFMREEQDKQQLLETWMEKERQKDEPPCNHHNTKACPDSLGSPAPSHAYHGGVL
Outline: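 FRT cells stably co-expressing human TMEM16A (abc isoform) and YFP-F46L/H148Q/I152L were grown 8–24 h at 37 °C under perfusion on fibronectin-coated coverglass. Cells were perfused 10 min with a gradient between PBS and PBS containing 30 μM test compound. Solution was then switched to 70 mM I− plus 50 μM ATP. YFP fluorescence was imaged at 2 Hz, and the Hill equation was fitted.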

T1 sequence (P13569 whole entry): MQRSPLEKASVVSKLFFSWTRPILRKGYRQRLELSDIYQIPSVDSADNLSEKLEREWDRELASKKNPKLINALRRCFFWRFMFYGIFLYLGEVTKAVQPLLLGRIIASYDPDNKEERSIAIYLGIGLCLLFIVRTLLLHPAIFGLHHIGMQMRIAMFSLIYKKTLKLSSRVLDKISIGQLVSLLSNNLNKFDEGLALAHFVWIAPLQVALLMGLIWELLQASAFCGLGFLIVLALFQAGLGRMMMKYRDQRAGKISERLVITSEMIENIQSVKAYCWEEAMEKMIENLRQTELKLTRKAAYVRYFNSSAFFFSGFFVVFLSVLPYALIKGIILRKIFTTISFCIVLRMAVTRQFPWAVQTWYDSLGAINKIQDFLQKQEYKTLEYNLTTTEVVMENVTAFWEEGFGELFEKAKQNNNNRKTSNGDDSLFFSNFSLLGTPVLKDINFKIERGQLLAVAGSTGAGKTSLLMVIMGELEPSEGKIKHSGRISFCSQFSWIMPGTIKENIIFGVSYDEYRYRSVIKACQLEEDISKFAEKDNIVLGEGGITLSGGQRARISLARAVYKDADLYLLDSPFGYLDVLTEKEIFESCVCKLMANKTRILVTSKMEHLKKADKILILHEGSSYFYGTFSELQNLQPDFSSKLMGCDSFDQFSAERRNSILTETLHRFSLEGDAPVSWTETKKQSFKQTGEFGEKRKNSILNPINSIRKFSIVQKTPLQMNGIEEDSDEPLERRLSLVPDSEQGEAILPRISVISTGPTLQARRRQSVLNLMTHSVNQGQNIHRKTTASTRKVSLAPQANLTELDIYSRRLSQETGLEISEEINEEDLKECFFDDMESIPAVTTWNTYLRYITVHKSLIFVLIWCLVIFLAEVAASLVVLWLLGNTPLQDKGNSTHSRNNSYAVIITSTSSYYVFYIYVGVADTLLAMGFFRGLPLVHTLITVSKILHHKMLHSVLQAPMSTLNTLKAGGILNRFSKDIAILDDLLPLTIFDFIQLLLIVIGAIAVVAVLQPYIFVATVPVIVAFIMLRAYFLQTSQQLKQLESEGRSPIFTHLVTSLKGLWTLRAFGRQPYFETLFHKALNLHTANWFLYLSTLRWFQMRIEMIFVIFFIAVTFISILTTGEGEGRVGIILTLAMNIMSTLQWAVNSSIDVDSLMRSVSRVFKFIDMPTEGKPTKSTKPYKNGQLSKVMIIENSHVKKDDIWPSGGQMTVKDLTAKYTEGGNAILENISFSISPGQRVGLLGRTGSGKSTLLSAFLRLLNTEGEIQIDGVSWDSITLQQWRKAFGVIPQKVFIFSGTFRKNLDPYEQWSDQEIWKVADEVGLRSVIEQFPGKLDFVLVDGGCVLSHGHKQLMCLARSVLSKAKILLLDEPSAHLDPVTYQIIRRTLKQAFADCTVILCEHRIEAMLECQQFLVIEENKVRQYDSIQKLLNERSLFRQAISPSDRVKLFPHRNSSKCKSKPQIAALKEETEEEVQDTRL

Compound: C=C[C@@]1(C)CC(=O)[C@]2(O)[C@@]3(C)[C@@H](O)CCC(C)(C)[C@@H]3[C@H](O)[C@H](OC(C)=O)[C@@]2(C)O1 [forskolin]
IC50 (human CFTR [1]): 3.2 ± 0.2 µM
nH (Hill coefficient, CFTR activation, single-shot microfluidics) (human CFTR [1]; CFTR-expressing FRT cells, fitted dose-response, Fig. 3C): 1.8
IC50 (human CFTR [2]): 2.9 ± 0.4 µM

nH (Hill coefficient, CFTR inhibition, single-shot microfluidics) (human CFTR [1]; CFTR-expressing FRT cells, 5 μM forskolin, fitted dose-response, Fig. 3E): 1.4
Compound: CFTRinh-172

nH (Hill coefficient, TMEM16A inhibition, single-shot microfluidics) (human TMEM16A): 2.2
Compound: CCc1c(C)nc(SCC(=O)Nc2nc(-c3ccc(OC)cc3)cs2)[nH]c1=O [TMinh-A01]

— PMC3904508 (Lab on a chip, 2013)
